The IC50 is the concentration needed to halve the response being measured.

A short description of assay [1]: Inhibition of beta-lactamase AmpC. An outline of the steps:
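Cuvette assay with 1 nM AmpC β-lactamase and 200 µM nitrocefin, Triton X-100 at either 0.00002 or 0.1%. Compound and enzyme preincubated 5 min, then substrate added to start the reaction.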

Assay [2] is described as follows: Inhibition of chymotrypsin. An outline of the steps:
(§1)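 Chymotrypsin (28 nM) preincubated 5 min with inhibitor, then reaction started with 200 µM N-succinyl-Ala-Ala-Pro-Phe p-nitroanilide. In the no-preincubation variant, inhibitor and substrate were mixed first and enzyme was added to start. Progress read at 410 nm.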

Assay [3] concerns the target T1, Cruzipain (Trypanosoma cruzi, UniProt P25779). The assay can be described thus: Inhibition of cruzain in presence of 0.01% Triton X-100. In short, it runs like this:
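Recombinant cruzain (10 nM) in 0.1 M sodium acetate pH 5.5 with 5 mM DTT and 0.01% Triton X-100, substrate 2.5 µM Z-Phe-Arg-AMC. Cleavage read fluorimetrically in 96-well format, excitation 355 nm, emission 460 nm.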

Assay [4] in a line: Inhibition of malate dehydrogenase. In short, it runs like this: (§2)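 Malate dehydrogenase (2 nM) incubated 5 min with inhibitor, then reaction started with 200 µM oxaloacetic acid plus 200 µM NADH. In the no-preincubation variant, inhibitor, oxaloacetate and NADH were mixed first and enzyme was added last. NADH consumption followed at 340 nm.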
The nature of assay [5]: Inhibition of malate dehydrogenase in presence of 0.1% Triton X-100. An outline of the steps: as §2
Assay [6] in a line: Inhibition of beta-lactamase AmpC in presence of 0.1% Triton X-100. In short, it runs like this:
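Cuvette assay with 1 nM AmpC β-lactamase and 200 µM nitrocefin, Triton X-100 at either 0.00002 or 0.1%. Compound and enzyme preincubated 5 min, then substrate added to start the reaction. Nitrocefin hydrolysis read at 482 nm by UV–visible spectrophotometry at room temperature.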

Assay [7] has as its target T1, Cruzipain. In words: Inhibition of cruzain.
A short description of assay [8]: Inhibition of chymotrypsin in presence of 0.1% Triton X-100. An outline of the steps: as §1

A value given as a limit tells only on which side of the number the result lay.

T1 sequence (P25779 whole entry): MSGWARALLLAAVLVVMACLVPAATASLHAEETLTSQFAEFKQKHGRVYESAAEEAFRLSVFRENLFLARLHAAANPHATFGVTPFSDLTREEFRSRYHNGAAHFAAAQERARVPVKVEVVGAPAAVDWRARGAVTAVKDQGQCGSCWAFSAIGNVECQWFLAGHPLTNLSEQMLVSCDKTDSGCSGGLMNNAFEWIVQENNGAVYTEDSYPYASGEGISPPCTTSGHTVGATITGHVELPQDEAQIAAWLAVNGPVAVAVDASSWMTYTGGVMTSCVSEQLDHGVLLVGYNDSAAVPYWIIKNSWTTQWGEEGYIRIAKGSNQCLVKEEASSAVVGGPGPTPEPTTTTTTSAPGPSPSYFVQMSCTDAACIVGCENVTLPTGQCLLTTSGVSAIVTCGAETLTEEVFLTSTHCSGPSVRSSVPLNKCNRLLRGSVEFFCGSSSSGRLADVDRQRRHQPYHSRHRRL

Turning to `Cc1ccc(C)n1C(Cc1ccccc1)C(=O)O` (stereo not drawn), the IC50 is 95 µM in assay [1]; 570 µM in assay [2]; above 600 µM on Cruzipain [3]; 15 µM in assay [4]; above 600 µM in assay [5]; above 600 µM in assay [6]. In addition, the IC50 was below 1 µM on Cruzipain [7] and above 600 µM in assay [8].

For `C[C@H]1[C@H]2C=C[C@@H]1[C@@H](C(=O)O)[C@@H]2c1c2ccc(=O)c(O)c-2oc2c(O)c(O)ccc12`, the IC50 was 70 µM in assay [1]; 67 µM in assay [2]; 45 µM at Cruzipain [3]; 18 µM in assay [4]; 45 µM in assay [5]; above 600 µM in assay [6]. In addition, the values for the IC50 (at Cruzipain [7]; in assay [8]) were 95 µM and above 600 µM, respectively.

With `Cc1occc1C(=O)n1nnc2ccccc21`, the IC50 in assay [1] is 20 µM; in assay [2], below 1 µM; on Cruzipain [3], below 600 µM; in assay [4], 65 µM; in assay [5], above 600 µM; in assay [6], 38 µM. For the same compound, the IC50 is 106 µM against Cruzipain [7] and below 1 µM in assay [8].

On to `CC(C)[C@H](NC(=O)OC(C)(C)C)c1nnc(S(=O)(=O)Cc2c(F)cccc2Cl)o1` (stereo in doubt; 1), for which the IC50 was below 1 µM in assay [1]; below 1 µM in assay [2]; below 1 µM at Cruzipain [3]; above 600 µM in assay [4]; above 600 µM in assay [5]; below 1 µM in assay [6]. The IC50 (at Cruzipain [7]; in assay [8]) was below 1 µM each time.

On to `O=C(O)C1=CC(=C(c2ccc(O)c(C(=O)O)c2)c2ccc(O)c(C(=O)O)c2)C=CC1=O` [AURINTRICARBOXYLIC ACID], for which the IC50 in assay [1] is 120 µM; in assay [2] it was 184 µM; on Cruzipain [3], 28 µM; in assay [4], 5 µM; in assay [5], 30 µM; in assay [6], above 600 µM. Also, the IC50 on Cruzipain [7] was 53 µM; in assay [8], above 600 µM.

On to `O=c1oc2c(O)c(O)cc3c(=O)oc4c(O)c(O)cc1c4c23` [ELLAGIC ACID], for which the IC50 in assay [1] is 146 µM; in assay [2], 470 µM; on Cruzipain [3], 220 µM; in assay [4], 55 µM; in assay [5], 106 µM; in assay [6], above 600 µM. The values for the 50% inhibitory concentration (IC50) (against Cruzipain [7]; in assay [8]) were 64 µM and below 600 µM, respectively.

These data come from ChEMBL document CHEMBL1142414, “Comprehensive mechanistic analysis of hits from high-throughput and docking screens against beta-lactamase” (J Med Chem, 2008).
